From ChEMBL document CHEMBL3804828, “2,4,6-Triaminopyrimidine as a Novel Hinge Binder in a Series of PI3Kδ Selective Inhibitors” (J Med Chem, 2016)

Legend:
[1] = target: T1, Aldehyde oxidase (Homo sapiens, UniProt Q06278); assay: Drug level in human hepatocytes assessed as aldehyde oxidase-mediated compound formation treated with (S)-4-Amino-6-((1-(5-chloro-4-oxo-3-phenyl-3,4-dihydroquinazolin-2-yl)ethyl)amino)pyrimidine-5-carbonitrile at 1 uM by LC/MS/MS analysis; type: ADME, cell-based, Hepatocyte
T1 sequence (Q06278 whole entry): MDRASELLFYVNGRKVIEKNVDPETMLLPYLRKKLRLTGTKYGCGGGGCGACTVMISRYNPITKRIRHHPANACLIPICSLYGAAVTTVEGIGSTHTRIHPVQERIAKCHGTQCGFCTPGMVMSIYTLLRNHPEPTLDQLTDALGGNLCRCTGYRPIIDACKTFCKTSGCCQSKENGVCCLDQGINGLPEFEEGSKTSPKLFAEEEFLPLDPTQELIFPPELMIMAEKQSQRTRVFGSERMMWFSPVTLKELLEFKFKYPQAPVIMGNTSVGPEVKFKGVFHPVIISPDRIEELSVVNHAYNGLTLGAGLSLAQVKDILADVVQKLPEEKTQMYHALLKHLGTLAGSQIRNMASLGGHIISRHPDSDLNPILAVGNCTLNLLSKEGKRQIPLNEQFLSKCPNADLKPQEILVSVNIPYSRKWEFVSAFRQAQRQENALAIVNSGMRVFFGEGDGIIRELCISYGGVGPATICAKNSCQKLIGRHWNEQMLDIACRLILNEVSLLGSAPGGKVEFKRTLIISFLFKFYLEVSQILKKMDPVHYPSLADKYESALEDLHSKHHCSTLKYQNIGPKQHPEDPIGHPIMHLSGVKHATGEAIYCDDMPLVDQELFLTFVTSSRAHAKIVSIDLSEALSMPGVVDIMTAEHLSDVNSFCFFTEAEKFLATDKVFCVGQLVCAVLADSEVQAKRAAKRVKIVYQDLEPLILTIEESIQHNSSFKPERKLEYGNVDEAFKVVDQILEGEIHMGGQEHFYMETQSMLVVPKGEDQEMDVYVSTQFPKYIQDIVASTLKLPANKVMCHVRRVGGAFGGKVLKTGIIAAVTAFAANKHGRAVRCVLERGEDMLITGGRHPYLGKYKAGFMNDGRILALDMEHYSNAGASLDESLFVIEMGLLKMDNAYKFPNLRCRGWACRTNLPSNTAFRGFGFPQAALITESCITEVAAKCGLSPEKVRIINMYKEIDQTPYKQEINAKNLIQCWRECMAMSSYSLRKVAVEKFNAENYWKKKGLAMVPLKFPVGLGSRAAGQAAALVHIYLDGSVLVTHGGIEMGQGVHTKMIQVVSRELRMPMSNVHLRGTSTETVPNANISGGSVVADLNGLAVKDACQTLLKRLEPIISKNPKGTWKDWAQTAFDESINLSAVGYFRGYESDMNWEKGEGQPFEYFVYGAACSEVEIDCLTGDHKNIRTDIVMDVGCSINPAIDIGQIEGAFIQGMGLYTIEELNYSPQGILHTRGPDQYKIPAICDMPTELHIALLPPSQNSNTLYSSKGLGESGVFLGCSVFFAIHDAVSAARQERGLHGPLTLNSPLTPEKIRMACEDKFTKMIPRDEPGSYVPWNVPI

[2] = target: PI3-kinase p110-delta/p85-alpha (Homo sapiens, UniProt O00329); assay: Inhibition human full length PI3Kdelta catalytic subunit/p85alpha assessed as formation of PIP3 after 30 mins by europium labeled GRP-based TR-FRET assay; type: protein-complex assay
[3] = system: Liver microsome; assay: Clearance in rat liver microsomes at 1 uM by LC/MS/MS analysis in presence of NADPH generating system; type: ADME
[4] = species on record: Homo sapiens; assay: Selectivity ratio of IC50 for human full length PI3Kalpha catalytic subunit/p85alpha to IC50 for human full length PI3Kdelta catalytic subunit/p85alpha
Method in brief: (§1)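 Ratio calculated from the isoform-specific PI3K IC50 values, with enzyme assays run in quadruplicate.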

[5] = species on record: Homo sapiens; assay: Selectivity ratio of IC50 for human recombinant PI3Kbeta to IC50 for human full length PI3Kdelta catalytic subunit/p85alpha; method in brief: as §1
[6] = species on record: Homo sapiens; assay: Selectivity ratio of IC50 for human full length PI3Kgamma to IC50 for human full length PI3Kdelta catalytic subunit/p85alpha; method in brief: as §1
[7] = Clearance in Sprague-Dawley rat at 0.44 mg/kg, iv by LC/MS/MS analysis; type: ADME, organism-based; details: in vivo
Method in brief: (§2)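 Single intravenous dose of 0.44 mg/kg to Sprague-Dawley rats, formulated at 0.09 mg/mL in 5% ethanol, 75% PEG 400 and 20% citrate buffer (pH 3.0). Three animals per dosing route. Volume of distribution taken at steady state.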

[8] = Volume of distribution at steady state in Sprague-Dawley rat at 0.44 mg/kg, iv by LC/MS/MS analysis; type: ADME, organism-based; details: in vivo, read-out: Vdss; method in brief: as §2
[9] = Half life in Sprague-Dawley rat at 0.44 mg/kg, iv by LC/MS/MS analysis; type: ADME, organism-based; details: in vivo; method in brief: as §2
[10] = Clearance in human hepatocytes at 1 uM by LC/MS/MS analysis; type: ADME, cell-based, Hepatocyte
Method in brief: (§3)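 Human hepatocytes, incubated with and without the aldehyde oxidase inhibitor raloxifene; predicted clearance calculated from turnover.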

[11] = system: Hepatocyte; assay: Clearance in human hepatocytes at 1 uM by LC/MS/MS in presence of aldehyde oxidase inhibitor raloxifene; type: ADME, cell-based; method in brief: as §3
[12] = target: T1, Aldehyde oxidase; assay: Drug metabolism in human hepatocytes assessed as aldehyde oxidase mediated (S)-4-Amino-6-((1-(5-chloro-4-oxo-3-phenyl 3,4-dihydroquinazolin-2-yl)ethyl)amino)-2-hydroxypyrimidine-5-carbonitrile formation at 1 uM by LC/MS/MS analysis; type: ADME, cell-based, Hepatocyte
[13] = system: Liver microsome; assay: Clearance in human liver microsomes at 1 uM by LC/MS/MS analysis in presence of NADPH generating system; type: ADME
[14] = target: T1, Aldehyde oxidase; assay: Drug metabolism in human hepatocytes assessed as aldehyde oxidase mediated M1 formation at 1 uM by LC/MS/MS analysis; type: ADME, cell-based, Hepatocyte

Chain of PI3-kinase p110-delta/p85-alpha (P27986 whole entry): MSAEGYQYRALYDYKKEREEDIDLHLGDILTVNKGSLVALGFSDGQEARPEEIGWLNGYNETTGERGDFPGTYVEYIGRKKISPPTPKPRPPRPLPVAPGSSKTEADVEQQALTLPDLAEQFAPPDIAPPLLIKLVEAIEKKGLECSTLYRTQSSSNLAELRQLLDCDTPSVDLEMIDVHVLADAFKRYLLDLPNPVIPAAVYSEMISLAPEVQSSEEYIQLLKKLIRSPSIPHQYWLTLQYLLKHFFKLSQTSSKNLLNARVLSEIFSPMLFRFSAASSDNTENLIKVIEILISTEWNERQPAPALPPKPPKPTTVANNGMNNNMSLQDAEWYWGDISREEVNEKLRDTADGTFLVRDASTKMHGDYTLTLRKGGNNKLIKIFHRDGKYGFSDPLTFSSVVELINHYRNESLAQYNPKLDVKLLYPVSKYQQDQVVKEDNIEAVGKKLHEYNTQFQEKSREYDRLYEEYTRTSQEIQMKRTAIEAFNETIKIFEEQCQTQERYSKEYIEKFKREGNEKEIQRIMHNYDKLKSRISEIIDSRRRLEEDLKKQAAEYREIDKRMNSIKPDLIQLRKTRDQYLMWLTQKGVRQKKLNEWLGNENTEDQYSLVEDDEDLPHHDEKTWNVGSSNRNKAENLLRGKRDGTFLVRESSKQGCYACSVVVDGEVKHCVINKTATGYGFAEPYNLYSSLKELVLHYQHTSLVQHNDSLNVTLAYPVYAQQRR
Chain of PI3-kinase p110-delta/p85-alpha (O00329 whole entry): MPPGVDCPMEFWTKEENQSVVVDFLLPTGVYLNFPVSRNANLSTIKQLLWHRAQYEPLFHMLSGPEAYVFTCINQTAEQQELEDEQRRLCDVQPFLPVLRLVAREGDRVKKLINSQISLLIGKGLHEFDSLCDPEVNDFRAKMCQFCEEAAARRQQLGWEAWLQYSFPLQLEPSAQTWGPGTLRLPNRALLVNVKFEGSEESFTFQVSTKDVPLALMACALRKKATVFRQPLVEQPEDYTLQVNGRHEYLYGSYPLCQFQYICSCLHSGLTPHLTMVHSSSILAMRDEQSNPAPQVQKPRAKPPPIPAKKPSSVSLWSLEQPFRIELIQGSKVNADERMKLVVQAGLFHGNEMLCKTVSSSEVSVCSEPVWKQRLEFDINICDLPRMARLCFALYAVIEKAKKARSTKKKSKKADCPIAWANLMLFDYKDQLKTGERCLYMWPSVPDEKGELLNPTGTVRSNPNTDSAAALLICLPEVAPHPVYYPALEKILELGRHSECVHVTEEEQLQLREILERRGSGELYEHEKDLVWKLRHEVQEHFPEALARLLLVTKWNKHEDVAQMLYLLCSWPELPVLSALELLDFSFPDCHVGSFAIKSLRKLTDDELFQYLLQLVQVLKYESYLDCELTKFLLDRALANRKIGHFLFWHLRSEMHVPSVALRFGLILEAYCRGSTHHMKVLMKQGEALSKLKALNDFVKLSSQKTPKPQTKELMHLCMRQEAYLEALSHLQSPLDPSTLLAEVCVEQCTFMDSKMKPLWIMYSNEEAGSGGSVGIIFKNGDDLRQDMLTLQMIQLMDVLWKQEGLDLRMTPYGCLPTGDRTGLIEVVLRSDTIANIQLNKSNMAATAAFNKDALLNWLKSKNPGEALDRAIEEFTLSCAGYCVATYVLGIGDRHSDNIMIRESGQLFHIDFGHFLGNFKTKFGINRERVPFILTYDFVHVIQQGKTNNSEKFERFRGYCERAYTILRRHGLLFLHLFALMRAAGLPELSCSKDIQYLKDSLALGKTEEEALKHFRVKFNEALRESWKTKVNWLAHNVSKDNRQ

Row | Drug metabolism [1] | Drug metabolism [14] | SMILES | IC50 [2] | CLH [3] | Ratio IC50 [4] | Ratio IC50 ([4]; tested as the 2H-labelled form) | Ratio IC50 [5] | Ratio IC50 ([5]; tested as the 2H-labelled form) | Ratio IC50 [6] | Ratio IC50 ([6]; tested as the 2H-labelled form) | clearance [7] | Vd [8] | half-life [9] | CLhep predicted at 1 µM [10] | CLH [11] | Drug metabolism [12] | CLH [13]
1 | metabolite_detected |  | C[C@H](Nc1nc(O)nc(N)c1C#N)c1nc2cccc(Cl)c2c(=O)n1-c1ccccc1 |  |  |  |  |  |  |  |  |  |  |  |  |  |  | 
2 |  |  | C[C@H](Nc1ncnc(N)c1C#N)c1nc2cccc(Cl)c2c(=O)n1-c1ccccc1 | 0.4 nM | 3.3 mL/min/kg | 4600 | 1200 | 200 | 70 | 680 | 420 | 18.3 mL/min/kg | 2.6 L/kg | 2.6 h | 14.7 mL/min/kg | 1.5 mL/min/kg | metabolite_detected | 1.7 mL/min/kg
3 |  | metabolite_detected | C[C@H](Nc1ncnc(N)c1C#Cc1ccc(F)cn1)c1nc2cccc(Cl)c2c(=O)n1-c1ccccc1 | 1.2 nM |  | 2600 |  | 330 |  | 470 |  |  |  |  | 8.5 mL/min/kg | 2.17 mL/min/kg |  | 
